Measurements as given in ChEMBL document CHEMBL5385922 (J Med Chem, 2024).
One block for each molecule: values may come before it. Active and inactive are the calls of the source. The calls are words filed in the database; no cut-off is given here.

Legend:
[1] = system: U-87 MG; experiment: Cytotoxicity against human U87 cells assessed as reduction in cell viability incubated for 24 hrs by resazurin assay; type: functional, cell-based, U-87MG ATCC
Summary of the method: (§1)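 Cell lines kept at 37 °C in humidified 5% CO2. Cells exposed to compounds for 24 h with DMSO control; viability measured by resazurin assay. Mean ± SEM, n = 3.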

[2] = system: Platelet; experiment: Antiplatelet activity against tumor cells-stimulated human platelets assessed as inhibition of A549 cells-induced platelet aggregation at 2 uM by turbidometric aggregometry; type: functional, cell-based
Summary of the method: (§2)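 Washed human platelets from ACD-anticoagulated blood of healthy volunteers, stirred at 1200 rpm, 37 °C, in 0.375% plasma. Aggregation was induced by A549 (1 × 10^4 cells/mL), MDA-MB-231 (1 × 10^2 cells/mL) or RPMI8226 (1 × 10^5 cells/mL) cells. Read-out is the maximal increase in light transmission by turbidimetric aggregometry. n = 3.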

[3] = system: Platelet; experiment: Antiplatelet activity against tumor cells-stimulated human platelets assessed as inhibition of MDA-MB-231 cells-induced platelet aggregation at 2 uM by turbidometric aggregometry; type: functional, cell-based; summary of the method: as §2
[4] = system: Platelet; experiment: Antiplatelet activity against tumor cells-stimulated human platelets assessed as inhibition of RPMI-8226 cells-induced platelet aggregation at 2 uM by turbidometric aggregometry; type: functional, cell-based; summary of the method: as §2
[5] = system: Platelet; experiment: Inhibition of tumor cell-induced platelet secretion in human platelets assessed as inhibition of A549-induced PDGF secretion at 1 to 5 uM by ELISA; type: functional, cell-based; conditions: dose 1-5 µM
Summary of the method: (§3)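 Washed human platelets were co-incubated with A549 cells under TCIPA conditions (0.375% plasma, stirred, 37 °C) for 25 min in the aggregometer, then centrifuged at 13,000g for 1 min. Supernatant PDGF-BB measured by ELISA and ATP by bioluminescent assay. Mean ± SEM, at least three independent experiments.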

[6] = system: Platelet; experiment: Inhibition of tumor cell-induced platelet secretion in human platelets assessed as inhibition of A549-induced ATP secretion at 1 to 5 uM by bioluminescent assay; type: functional, cell-based; conditions: dose 1-5 µM; summary of the method: as §3
[7] = system: A549; experiment: Inhibition of platelet-enhanced cell growth in human A549 cells assessed as reduction in cell viability at 0.5 to 2 uM co-incubated with platelets for 48 hrs by trypan blue exclusion assay; type: functional, cell-based; conditions: dose 0.5-2 µM
Summary of the method: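 A549 cells (1 × 10^4/well) co-incubated with washed human platelets (1 × 10^7/well) in 0.375% plasma for 48 h at 37 °C, 5% CO2. After PBS washing, viable cancer cells counted by trypan blue exclusion. Mean ± SEM, at least three independent experiments.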

[8] = system: A549; experiment: Cytotoxicity against human A549 cells assessed as reduction in cell viability at 0.5 to 2 uM incubated for 48 hrs by trypan bue exclusion assay; type: functional, cell-based; conditions: dose 0.5-2 µM
[9] = target: T1, Protein disulfide-isomerase (Homo sapiens, UniProt P07237); experiment: Covalent inhibition of human recombinant PDI assessed as inhibition of E-GSH formation using Di-E-GSSG as substrate at 10 uM measured for 60 mins in presence of DTT and 1 mM GSH by fluorescence based analysis
Summary of the method: (§4)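 Human rPDI incubated with compounds at 10 μM in the presence of DTT (5 μM) or GSH (1 mM). PDI activity read by Di-E-GSSG assay (E-GSH fluorescence). Mean ± SEM of three independent experiments.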
Target sequence in this assay (P07237 18-508 limits assumed): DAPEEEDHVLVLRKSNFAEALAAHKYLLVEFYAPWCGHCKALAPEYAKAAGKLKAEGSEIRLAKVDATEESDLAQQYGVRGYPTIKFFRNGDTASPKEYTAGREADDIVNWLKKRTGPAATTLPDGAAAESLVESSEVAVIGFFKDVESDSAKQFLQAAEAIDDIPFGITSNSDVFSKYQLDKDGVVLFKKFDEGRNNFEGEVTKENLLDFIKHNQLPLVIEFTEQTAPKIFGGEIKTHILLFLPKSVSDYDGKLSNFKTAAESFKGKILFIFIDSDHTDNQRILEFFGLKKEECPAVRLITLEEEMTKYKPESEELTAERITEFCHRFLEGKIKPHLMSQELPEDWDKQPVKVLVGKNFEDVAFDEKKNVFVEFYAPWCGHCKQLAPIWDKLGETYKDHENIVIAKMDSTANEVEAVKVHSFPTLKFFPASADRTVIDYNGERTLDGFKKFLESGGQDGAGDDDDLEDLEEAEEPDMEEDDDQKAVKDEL

[10] = system: RPMI-8226; experiment: Cytotoxicity against human RPMI-8226 cells assessed as reduction in cell viability at 0.001 to 10 uM incubated for 72 hrs by resazurin assay; type: functional, cell-based; conditions: dose 0.001-10 µM
Summary of the method: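 RPMI8226 cells exposed to compounds for 72 h at 37 °C, 5% CO2 with DMSO control; viability measured by resazurin assay, n = 4.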

[11] = target: T1, Protein disulfide-isomerase; experiment: Covalent inhibition of PDI (unknown origin) by GSSG fluorescence assay
Target sequence in this assay (P07237 whole entry): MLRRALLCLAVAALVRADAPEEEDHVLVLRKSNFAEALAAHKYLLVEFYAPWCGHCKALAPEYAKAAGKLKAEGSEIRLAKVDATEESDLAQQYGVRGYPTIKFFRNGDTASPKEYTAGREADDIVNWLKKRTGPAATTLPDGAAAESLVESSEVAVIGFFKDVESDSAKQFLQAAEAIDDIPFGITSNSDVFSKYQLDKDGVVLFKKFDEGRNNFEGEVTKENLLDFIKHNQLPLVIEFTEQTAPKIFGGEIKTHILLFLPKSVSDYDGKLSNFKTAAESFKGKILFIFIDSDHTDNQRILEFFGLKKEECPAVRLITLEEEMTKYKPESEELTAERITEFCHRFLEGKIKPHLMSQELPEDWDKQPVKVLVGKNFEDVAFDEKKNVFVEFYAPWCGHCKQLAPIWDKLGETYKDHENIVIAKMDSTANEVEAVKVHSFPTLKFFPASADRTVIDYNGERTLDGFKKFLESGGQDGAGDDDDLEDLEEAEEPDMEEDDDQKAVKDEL

[12] = GSH reactivity in aqueous solution assessed as GSH-adduct formation at 400 uM incubated for 30 mins in presence of GSH by UPLC-MS analysis; type: physicochemical; conditions: buffer, 0.5 h
Summary of the method: (§5)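 Compounds (400 μM) incubated in water with or without GSH (4 mM) at 37 °C for 30 min. Diluted 1:1 with methanol, then analysed by UPLC-MS on a BEH C18 column (water/acetonitrile gradient, 0.4 mL/min, 40 °C) in positive/negative ion mode.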

[13] = target: T2, Protein disulfide-isomerase A4 (Homo sapiens, UniProt P13667); experiment: Inhibition of human recombinant ERp72 assessed as inhibition of E-GSH formation using Di-E-GSSG as substrate measured for 60 mins in presence of DTT by fluorescence based analysis
T2 sequence (P13667 whole entry): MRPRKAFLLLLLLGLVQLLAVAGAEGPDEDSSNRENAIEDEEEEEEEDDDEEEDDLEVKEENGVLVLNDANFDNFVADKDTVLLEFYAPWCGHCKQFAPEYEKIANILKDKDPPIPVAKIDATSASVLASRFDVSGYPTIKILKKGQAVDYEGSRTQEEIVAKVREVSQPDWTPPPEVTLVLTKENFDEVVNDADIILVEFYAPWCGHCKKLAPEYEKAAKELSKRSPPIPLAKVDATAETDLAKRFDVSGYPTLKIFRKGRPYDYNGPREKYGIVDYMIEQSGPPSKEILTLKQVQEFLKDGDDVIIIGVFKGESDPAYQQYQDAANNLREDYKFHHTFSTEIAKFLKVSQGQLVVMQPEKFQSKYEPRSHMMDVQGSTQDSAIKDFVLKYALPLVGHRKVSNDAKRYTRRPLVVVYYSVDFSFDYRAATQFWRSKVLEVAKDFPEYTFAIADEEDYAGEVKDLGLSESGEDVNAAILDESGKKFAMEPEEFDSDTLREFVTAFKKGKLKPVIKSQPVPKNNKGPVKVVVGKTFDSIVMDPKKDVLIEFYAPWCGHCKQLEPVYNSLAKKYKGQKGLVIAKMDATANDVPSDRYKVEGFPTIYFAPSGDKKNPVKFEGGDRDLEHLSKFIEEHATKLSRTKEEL
Summary of the method: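 Recombinant human ERp72 reductase activity measured with Di-E-GSSG substrate, started with DTT, by fluorometry of E-GSH formation. Mean ± SEM, n = 3.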

[14] = system: A549; experiment: Cytotoxicity against human A549 cells assessed as reduction in cell viability incubated for 24 hrs by resazurin assay; type: functional, cell-based; summary of the method: as §1
[15] = system: MDA-MB-231; experiment: Cytotoxicity against human MDA-MB-231 cells assessed as reduction in cell viability incubated for 24 hrs by resazurin assay; type: functional, cell-based; summary of the method: as §1
[16] = system: RPMI-8226; experiment: Cytotoxicity against human RPMI-8226 cells assessed as reduction in cell viability incubated for 24 hrs by resazurin assay; type: functional, cell-based; summary of the method: as §1
[17] = system: Platelet; experiment: Antiplatelet activity in human platelets assessed as inhibition of U46619-induced platelet aggregation upto 40 uM by turbidimetric analysis; type: functional, cell-based
[18] = system: Platelet; experiment: Antiplatelet activity in human platelets assessed as inhibition of collagen-induced platelet aggregation upto 40 uM by turbidimetric analysis; type: functional, cell-based
[19] = target: T1, Protein disulfide-isomerase; experiment: Covalent inhibition of PDI (unknown origin) by insulin aggregation assay
Target sequence in this assay (P07237 whole entry): as the sequence (P07237 whole entry) above

[20] = target: T1, Protein disulfide-isomerase; experiment: Non-covalent inhibition of human recombinant PDI assessed as inhibition of E-GSH formation using Di-E-GSSG as substrate at 10 uM measured for 60 mins in presence of DTT and 1 mM GSH by fluorescence based analysis; summary of the method: as §4
Target sequence in this assay (P07237 18-508 limits assumed): as the sequence (P07237 18-508 limits assumed) above

[21] = target: T1, Protein disulfide-isomerase; experiment: Non-covalent inhibition of PDI (unknown origin) by GSSG fluorescence assay
Target sequence in this assay (P07237 whole entry): as the sequence (P07237 whole entry) above

[22] = system: Platelet; experiment: Antiplatelet activity against tumor cells-stimulated human platelets assessed as inhibition of A549 cells-induced platelet aggregation at 1 uM by turbidometric aggregometry; type: functional, cell-based; summary of the method: as §2
[23] = system: Platelet; experiment: Antiplatelet activity against tumor cells-stimulated human platelets assessed as inhibition of MDA-MB-231 cells-induced platelet aggregation at 1 uM by turbidometric aggregometry; type: functional, cell-based; summary of the method: as §2
[24] = system: Platelet; experiment: Antiplatelet activity against tumor cells-stimulated human platelets assessed as inhibition of RPMI-8226 cells-induced platelet aggregation at 1 uM by turbidometric aggregometry; type: functional, cell-based; summary of the method: as §2
[25] = system: Platelet; experiment: Inhibition of tumor cell-induced platelet secretion in human platelets assessed as inhibition of A549-induced PDGF secretion at 1 uM by ELISA; type: functional, cell-based; summary of the method: as §3
[26] = system: Platelet; experiment: Inhibition of tumor cell-induced platelet secretion in human platelets assessed as inhibition of A549-induced ATP secretion at 1 uM by bioluminescent assay; type: functional, cell-based; summary of the method: as §3
[27] = system: Platelet; experiment: Antiplatelet activity in human platelets assessed as inhibition of U46619-induced platelet aggregation by turbidimetric analysis; type: functional, cell-based
Summary of the method: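 Washed human platelets from ACD-anticoagulated volunteer blood, stimulated with U46619 (1 μM). Aggregation measured turbidimetrically under stirring (1200 rpm) at 37 °C as the maximal increase in light transmission.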

[28] = system: Platelet; experiment: Antiplatelet activity against tumor cells-stimulated human platelets assessed as inhibition of A549 cells-induced platelet aggregation at 100 uM by turbidometric aggregometry; type: functional, cell-based; summary of the method: as §2
[29] = system: Platelet; experiment: Antiplatelet activity against tumor cells-stimulated human platelets assessed as inhibition of MDA-MB-231 cells-induced platelet aggregation at 100 uM by turbidometric aggregometry; type: functional, cell-based; summary of the method: as §2
[30] = system: Platelet; experiment: Antiplatelet activity against tumor cells-stimulated human platelets assessed as inhibition of RPMI-8226 cells-induced platelet aggregation at 100 uM by turbidometric aggregometry; type: functional, cell-based; summary of the method: as §2
[31] = system: Platelet; experiment: Inhibition of tumor cell-induced platelet secretion in human platelets assessed as inhibition of A549-induced PDGF secretion at 100 uM by ELISA; type: functional, cell-based; summary of the method: as §3
[32] = system: Platelet; experiment: Inhibition of tumor cell-induced platelet secretion in human platelets assessed as inhibition of A549-induced ATP secretion at 100 uM by bioluminescent assay; type: functional, cell-based; summary of the method: as §3
[33] = Stability of the compound in aqueous solution at 400 uM measured after 30 mins by UPLC-MS analysis; type: physicochemical; conditions: buffer, 0.5 h; summary of the method: as §5

SMILES: CC(=O)O[C@@H]1O[C@H](CSC2=CC(=O)c3cccc(O)c3C2=O)[C@@H](OC(C)=O)[C@H](OC(C)=O)[C@H]1OC(C)=O
IC50 [1]: > 20 µM
Activity [2]: Active
Activity [3]: Active
Activity [4]: Active
inhibition [5]: Active
inhibition [6]: Active
inhibition [7]: Active
Activity [8]: inactive
inhibition [9]: Active

SMILES: COc1ccc(N2C(=O)/C(=C\c3ccc([N+](=O)[O-])s3)SC2=S)cc1
Activity [10]: Active
IC50 [11]: 2.9 µM

SMILES: CC(=O)OC[C@H]1O[C@@H](SC2=C(c3ccc(O)cc3O)C(=O)c3c(O)cccc3C2=O)[C@H](OC(C)=O)[C@@H](OC(C)=O)[C@@H]1OC(C)=O
inhibition [9]: Active
Activity [12]: Active

SMILES: CC(=O)OC[C@H]1O[C@H](OC2=CC(=O)c3cccc(O)c3C2=O)[C@H](OC(C)=O)[C@@H](OC(C)=O)[C@@H]1OC(C)=O
Activity [2]: Active
Activity [3]: Active
Activity [4]: Active
inhibition [5]: Active
inhibition [6]: Active
inhibition [7]: Active
Activity [8]: inactive
inhibition [9]: Active
IC50 [13]: 4.01 µM

SMILES: CC(C)(C)CN(C(=O)CCl)C1CCS(=O)(=O)C1 (stereo unspecified)
IC50 [14]: Not Active
IC50 [15]: Not Active
IC50 [16]: Not Active
Activity [17]: inactive
Activity [18]: inactive

SMILES: O=c1c(O[C@@H]2O[C@H](CO)[C@@H](O)[C@H](O)[C@H]2O)c(-c2ccc(O)c(O)c2)oc2cc(O)cc(O)c12 [ISOQUERCETIN]
inhibition [20]: Active
IC50 [21]: 7.1 µM

SMILES: CCCSc1nc(N[C@@H]2C[C@H]2c2ccc(F)c(F)c2)c2nnn([C@@H]3C[C@H](OCCO)[C@@H](O)[C@H]3O)c2n1
Activity [22]: inactive
Activity [23]: inactive
Activity [24]: inactive
inhibition [25]: inactive
inhibition [26]: inactive

SMILES: COc1ccc(SC2=C(c3ccc(O)cc3O)C(=O)c3c(O)cccc3C2=O)cc1
inhibition [20]: Active
Stability [33]: Stable
Activity [12]: Not Active

Second part, led by results:

inhibition [9]: Active
SMILES: COc1cccc(SC2=CC(=O)c3cccc(O)c3C2=O)c1

IC50 [19]: 1.7 µM
SMILES: C#CCCCNC(=O)[C@@H](CCNC(=O)[C@H](Cc1ccccc1)NC(=O)OC(C)(C)C)Cc1ccc(OS(=O)(=O)C=C)cc1

IC50 [27]: > 200 µM
SMILES: CC(=O)Oc1ccccc1C(=O)O [ASPIRIN]
Activity [28]: inactive
Activity [29]: inactive
Activity [30]: inactive
inhibition [31]: inactive
inhibition [32]: inactive

IC50 [19]: 10 µM
SMILES: C#CC(=O)N(c1ccc(OC)cc1OC)C(C(=O)NCC(=O)OCC)c1cccs1 (stereo unspecified)
